Compounds with a hit are over-represented: about 3.7% of the library has one in this group of screens.
RAM network inh – inhibitors of the yeast RAM network, primary screen, dse1pr::URA3 reporter, 5-FOA selection; 190,000 compounds, 1.8% hits; S. cerevisiae dse1pr::URA3 reporter, 5-FOA growth OD615, 2 d; analog-sensitive cbk1-as2 kinase mutant strain; inhibition, % at 50 µM;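 active = inhibition above a set limit, 3 SD over mean compound inhibition, cut at about 8.4% in these data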;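 also: 0% = DMSO-only wells with no growth and 100% = 10 µM 1-NA-PP1 full growth; inhibition rescues growth on 5-FOA so higher OD means more RAM inhibition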
BB579 growth dn – growth inhibitors of yeast BB579 in restrictive medium, primary screen, yeast lifespan-shortening project, S. cerevisiae | OD615, 48 h | inhibition, % at 10 µM | 140,000 compounds, 0.51% hits;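 active = inhibition above a set limit, 3 SD over the mean compound inhibition, cut at about 44% in these data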
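System: DeaD yeast strain BB579; buffer or medium: CSMM-D dextrose restrictive medium; technique: OD at 615 nm; schedule: 4 h cell preincubation, 48 h compound exposure, 30 °C humidified; doses: single 10 µM dose; controls: amphotericin B 10 µg/mL, positive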
Yeast life ext – compounds extending yeast replicative lifespan, primary screen, S. cerevisiae, OD615; inhibition of the nicotinamide effect, % at 10 µM; AID 775, 2007; 130,000 compounds, 0.68% hits; S. cerevisiae growth with nicotinamide; deaD strain in restrictive glucose medium;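 active = inhibition above a set limit, placed 3 SD over the median of all compounds, cut at about 26% in these data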;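 also: 0% = nicotinamide-treated wells and 100% = cells grown without nicotinamide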
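Material: Modified budding yeast, DeaD strain | Medium: Restrictive glucose medium | Probe or stimulus: 1.5 mM nicotinamide | Dosing: Single dose 10 µM compound, 0.25% DMSO | Times: 48 h at 30 °C | Technique: OD615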
INS promoter inh – inhibitors of insulin promoter-driven GFP, primary screen, imaging, TRM-6 cells, eGFP reporter, cell count; reporter expression induced with tamoxifen; inhibition, % at 2 µM; 130,000 compounds, 0.9% hits;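 active = inhibition above the mean plus 3 SD, with well images judged a real hit on visual review, cut at about 60% in these data, passing the limit was not always enough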
HMGR II inh – inhibitors of E. faecalis class II HMGR, primary screen, biochemical, Enterococcus faecalis. HMG-CoA reductase (Enterococcus faecalis, mvaE). purified E. faecalis HMGR, NADPH absorbance 340 nm kinetic. inhibition, % at 10 µM. 190,000 compounds, 0.41% hits. AID 1066, 2008;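 active = inhibition above a set limit, the median over all tested compounds plus 3 SD, cut at about 9.5% in these data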;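 also: enzyme runs in reverse so mevalonate oxidation gives rising NADPH absorbance; 0% = complete reaction with DMSO and 100% = background rate lacking mevalonate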
RAM efflux-def – 5-FOA growth of efflux-deficient control yeast, dose response, counter-screen for RAM network inhibitor project, S. cerevisiae, OD615 | shares compounds with RAM network inh | S. cerevisiae efflux-deficient reporter strain, 5-FOA growth OD615, 2 days | max inhibition, % | 1,200 tested, under 10 active; call rule not given here;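 also: plate controls were vehicle for no effect and reference inhibitor for full effect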
Numbers without * were called inactive; u = inconclusive; x = no result shown.

SMILES | RAM network inh | BB579 growth dn | Yeast life ext | INS promoter inh | HMGR II inh | RAM efflux-def
CCCCn1c(=O)c(CCC(=O)OC(C)C(=O)Nc2cccc(Cl)c2Cl)nc2ccccc21 (stereo not given) | 16* | -11 | 5 | x | -6 | 1
O=C(O)CCCCCN1C(=O)C2CCCCC2C1=O (stereo not given) | 2 | -12 | x | -44 | 0 | x
NC(=O)c1ccsc1NC(=O)c1ccc2c(c1)CCCC2 | 2 | -15 | -6 | -51 | -7 | x
CCCCC(=O)Nc1ccccc1C(=O)OCC(=O)c1ccc2c(c1)OCCO2 | 13* | -15 | -2 | x | -4 | 2
CNC(=O)c1ccc2c(c1)nnn2C | 1 | -29 | 5 | -67 | -1 | x
Cc1nn(CCc2nn[nH]n2)c2nc(-c3ccc(C4CCCCC4)cc3)cc(C(F)(F)F)c12 | 15* | x | x | x | 0 | 8
O=C(CSCc1nc2c(nnn2Cc2ccc(F)cc2)c(=O)[nH]1)Nc1cccc(C(F)(F)F)c1 | 16* | x | x | x | -2 | 1
CSCC[C@H](NC(=O)c1ccc(Cl)c(S(=O)(=O)N2CCCC2)c1)c1nc2ccccc2[nH]1 | -1 | -31 | -15 | -50 | 0 | x
CCOc1ccc(/C=C2/SC(=S)N(C(C(=O)O)c3ccccc3)C2=O)cc1OCC (stereo not given) | 13* | x | x | x | -5 | 2
O=C(CSc1nc2cc(Cl)ccc2s1)NC1CCCc2ccccc21 (stereo not given) | 1 | -1 | -5 | 41 | -5 | x
CSCCC(NS(=O)(=O)c1ccc(Cl)cc1)C(=O)OCC(=O)NC1CC1 (stereo not given) | -1 | -26 | -4 | 3 | -3 | x
CCOC(=O)N/N=C/c1ccc(OCCSc2ccc(Cl)cc2)c(OCC)c1 | 5 | 2 | 3 | u | -4 | x
CC1(C)CC(=O)C=C(NNC(=O)OC(C)(C)C)C1 | 0 | x | x | x | 4 | x
O=c1cc[nH]c2ccc([N+](=O)[O-])cc12 | 0 | x | x | x | -7 | x
O=C(Nc1ccc2c(c1)OCO2)c1ccc(COc2ccc3c(c2)CCC3)o1 | 11* | -35 | -8 | 0 | -14 | 3
CSCSC1=C(C#N)C(c2ccc(Cl)cc2)C(C(C)=O)=C(C)N1 (stereo not given) | 15* | -30 | -16 | -12 | -2 | 4
CCOC(=S)SCC(=O)N1CCc2cc(OC)c(OC)cc2C1C1C(=O)CC(C)(C)CC1=O (stereo not given) | 1 | -12 | 7 | -26 | -5 | x
CN1CCN(C(=S)Nc2ccc(S(N)(=O)=O)cc2)CC1 | 2 | x | x | x | -3 | x
COc1ccc(OCCNC(=O)c2cccc(Oc3ccc(C(F)(F)F)cc3[N+](=O)[O-])c2)cc1 | 14* | -12 | 4 | -10 | -4 | 2
C=C(C)C1CC=C(C)/C(=N/NC(=O)C2CC2c2ccccc2)C1 (stereo not given) | 5 | x | x | 7 | -1 | x
COc1cc(C(c2sc3nc(C)nn3c2O)N2CCN(c3ccccc3)CC2)cc(OC)c1OC (stereo not given) | 16* | -33 | -10 | x | 0 | 2
CC(NC(=O)COC(=O)/C(=C/c1cccs1)c1cccs1)c1ccccc1 (stereo not given) | 14* | -44 | 4 | -17 | 0 | 1
O=C(COC(=O)c1ccc(S(=O)(=O)Nc2ccccc2)cc1)NCCC1=CCCCC1 | 4 | -25 | -1 | x | -5 | x
COc1ccc(CCNC(=O)/C(C#N)=C/c2cccc(OCc3ccccc3)c2)cc1OC | 14* | -11 | 2 | 5 | -1 | 2
CCCOc1ccc(N2C(=O)CC(N(CCc3ccccc3)C(=O)c3ccccc3)C2=O)cc1 (stereo not given) | 12* | x | x | x | -5 | 1
SMILES | RAM network inh | BB579 growth dn | Yeast life ext | INS promoter inh | HMGR II inh | RAM efflux-def
O=c1n(-c2ccccc2)c(=O)n2n1CC(O)C2 | 1 | x | x | -33 | -1 | x
O=C(NC(=S)Nc1ccc(Oc2ccc(Cl)cc2)cc1)c1ccccc1 | 17* | -58 | -18 | -27 | -4 | 4
Cc1ccc(S(=O)(=O)NCc2ccc3c(c2)cc(C)n3C)cc1 | 12* | -6 | -6 | x | -1 | 3
CC(=O)Nc1nc(C2CC2)cc(-c2ccccc2)c1C#N | -1 | x | x | -6 | -5 | x
COc1ccc(N/N=C(/C#N)S(=O)(=O)c2nsc(C)c2C#N)cc1 | 1 | -29 | -8 | -18 | 0 | x
CN(C)c1ccnc2sc3c(SCc4ccc(Cl)cc4)ncnc3c12 | 19* | -14 | 7 | x | -2 | 6
CCN=C1S/C(=C\c2cc(OCC)c(O)cc2Br)C(=O)N1CC | 12* | -43 | 2 | 50 | -7 | 3
CCC(CC)COC(=O)C(C#N)c1nc2ccccc2nc1N1CCOCC1 (stereo not given) | 16* | -14 | -2 | x | -1 | 4
Cc1ccc(C(=O)/C=C/c2ccc(-c3ccccc3[N+](=O)[O-])o2)cc1 | 15* | -13 | -1 | -30 | 4 | 3
O=C(NCc1ccc(F)cc1)c1cnn2ccccc12 | -1 | 42 | -11 | x | 4 | x
Cc1cccc(N(C)C(=S)Oc2ccc3ccccc3c2)c1 | 12* | -59 | 9 | 5 | -3 | 3
O=C(CSc1nnc(-c2ccc(Cl)s2)o1)N1CCCc2ccccc21 | 14* | -23 | -5 | 7 | -1 | 2
O=C(c1ccc(Cl)cc1[N+](=O)[O-])N(Cc1ccccc1)Cc1ccccc1 | 13* | -25 | 7 | -38 | 0 | 3
CN1C(=O)c2c(sc3c2CCCC3)NC1c1ccccc1O (stereo not given) | 1 | -51 | -13 | 15 | -3 | x
O=C(c1ccc(Cl)c(Cl)c1)N1CCC(=O)N(C(COCc2ccc(Cl)cc2)Cc2ccccc2)CC1 (stereo not given) | 8 | -20 | 7 | -80 | -9 | x
Cc1cc(NC(=O)CCCC(=O)N(CC(=O)NC2CCCCC2)c2ccccc2)no1 | 0 | -15 | 4 | -59 | -1 | x
Cc1cc(C(=O)CCl)c(C)n1CCc1ccc(Cl)cc1 | 13* | x | x | x | 1 | 5
CC(CCc1ccco1)NC(=O)c1cccc2c1C(=O)N(C1CCCCC1)C2 (stereo not given) | 12* | x | x | 33 | -2 | 1
COc1ccc(C(=O)/C=C/Nc2ccc(S(=O)(=O)Nc3ncccn3)cc2)cc1 | 12* | -33 | 2 | x | -10 | 6
CC(C)CNC(=O)c1ccccc1NC(=O)c1ccc(CSc2ccccc2)cc1 | 18* | -42 | 4 | 45 | -5 | 7
COc1ccc2c(C)cc(SCC(=O)c3ccc4c(c3)OCO4)nc2c1 | 12* | -15 | -12 | -37 | 0 | 5
Cc1ccc(C(=O)CSc2nnc(N)s2)c(C)c1 | 3 | x | x | -63 | -2 | x
CCn1c(SCc2nc3ccccc3c(=O)[nH]2)nc2ccccc21 | 12* | x | x | x | -8 | 5
CC1=C(C(=O)OCc2ccccc2)C(c2ccc(C(C)(C)C)cc2)NC(=O)N1CCCCCC(=O)O (stereo not given) | 18* | -45 | 6 | 38 | 3 | 6
O=C(CSC1=N/C(=C/c2ccco2)C(=O)N1c1ccc(OC(F)F)cc1)NC1CCS(=O)(=O)C1 (stereo not given) | 0 | x | x | x | -9 | x
CCOc1cc(/C=C2/SC(=S)N(CC3CCCO3)C2=O)ccc1O (stereo not given) | 4 | x | x | x | -2 | x
CCN(CC)CC(O)CN1C(=O)NC(C)(C)C1=O (stereo not given) | -1 | x | x | x | -6 | x
CC1(C(=O)NC(=S)NNC(=O)c2ccncc2)CCCCC1 | -1 | -42 | 10 | -59 | 1 | x

Screening results: PubChem, several laboratories
